Assay results published in publication PMC4177335 (ChemMedChem, 2014).
Entries after “also recorded” stand apart in the source; their conditions may differ. Where two headings read alike, the source gives them in different places.

Experiments:
[1] = tested on: P. falciparum 3D7 strain parasites; assay: In vitro P. falciparum growth and proliferation assay; format: cell-based, Plasmodium falciparum; details: for IC50: read-out: Pf3D7 IC50; for fold reduction in Pf3D7 activity: versus the comparator analogue named in the sentence
[2] = tested on: chloroquine-sensitive and chloroquine-resistant parasites; details: ref [13]; cited from earlier work
[3] = ref [21]; cited from earlier work
[4] = tested on: highly synchronized P. falciparum parasites; details: throughout the intraerythrocytic life cycle; ref [13]; cited from earlier work
[5] = tested on: histone H3K4me3; details: ref [13]; cited from earlier work
[6] = tested on: HepG2 cells; details: Table 5; ref [21]; cited from earlier work
[7] = tested on: histone H3K4me3; assay: Parasite histone methylation analysis; format: cell-based, P. falciparum 3D7; details: 5-fold IC50, 12 hours, relative to DMSO control
How it was run: (§1)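 3D7 cultures were exposed for 12 h to test compound, chloroquine or DMSO vehicle. Infected blood was saponin-treated (0.15% in PBS) to remove red cells, and freed parasites were lysed by bath sonication in 2% SDS for Western blot. Trimethyl-specific bands were quantified by densitometry, normalized to core histone H3 signal and expressed relative to DMSO-treated parasites.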

[8] = tested on: histone H3K9me3; details: ref [13]; cited from earlier work
[9] = cited from earlier work
[10] = tested on: histone H3K9me3; assay: Parasite histone methylation analysis; format: cell-based, P. falciparum 3D7; details: 5-fold IC50, 12 hours, relative to DMSO control
How it was run: as §1

[11] = microsomes, cited from earlier work
[12] = tested on: HepG2 cells; assay: In vitro cytotoxicity assay; format: cell-based, human; details: for HepG2/Pf3D7: ratio HepG2 IC50 / Pf3D7 IC50; for IC50: read-out: HepG2 IC50
[13] = cited from earlier work; remark: listed apart in the source
[14] = Plasmodium falciparum, 3D7, 72 h
[15] = HepG2 cells, three days, CellTiterBlue
[16] = P. falciparum 3D7 strain, three-day SYBR Green I assay

Row | Compound | IC50 [1, 14] [µM] | fold reduction in Pf3D7 activity [1] | HepG2/Pf3D7 [12] | IC50 ([12]; Homo sapiens, HepG2, 72 h) [µM] | IC50 [12, 15] [µM] | IC50 [1, 16] [µM] | further results
1 | COc1cc2nc(N3CCN(C)CC3)nc(NC(C)C)c2cc1OC [Compound 51, (Isopropyl)[6,7-dimethoxy-2-(4-methyl-1-piperazinyl)-4-quinazolinyl]amine] | > 0.3 | 7-17 fold |  |  |  |  | 
2 | COc1cc2nc(N3CCCN(C)CC3)nc(NC3CCN(Cc4ccccc4)CC3)c2cc1OC [Compound 1, (1-Benzyl-4-piperidyl)[6,7-dimethoxy-2-(4-methyl-1,4-diazepin-1-yl)-4-quinazolinyl]amine] | 0.0434 |  | 110.6 |  |  |  | potency against chloroquine-sensitive versus chloroquine-resistant parasites [2]: equally potent; rat plasma t1/2 [3]: >4 h; killing phenotype [4]: fast killing phenotype; H3K4me3 levels of the parasite [5]: decrease; also recorded: reduced; HepG2/3D7 [6]: 110.6; H3K4me3 levels in treated parasites [7]: decreased; H3K9me3 levels of the parasite [8]: decrease; logD pH 3 ([9]; pH 3): 0.5; logD pH 7.4 ([9]; pH 7.4): 5; H3K9me3 levels in treated parasites [10]: decreased; rat microsome t1/2 [11]: 0.883 h; in vitro CLint ([11]; rat): 33 μl/min/mg protein; solubility pH 2 ([13]; pH 2): >100 μg/ml; solubility pH 6.5 ([13]; pH 6.5): >100 μg/ml
3 | CCN(CC)CCCC(C)Nc1ccnc2cc(Cl)ccc12 (stereo not drawn) [chloroquine] |  |  |  |  |  |  | H3K4me3 levels in treated parasites [7]: slight decrease; H3K9me3 levels in treated parasites [10]: slight increase
4 | COc1cc2nc(N3CCN(c4ccccn4)CC3)nc(N(C)C3CCN(Cc4ccccc4)CC3)c2cc1OC [Compound 63, (1-Benzyl-4-piperidyl)-N-methyl{6,7-dimethoxy-2-[4-(2-pyridyl)-1-piperazinyl]-4-quinazolinyl}amine] | 0.472 | 10-20 fold | 20.4 | 9.6 |  |  | 
5 | (1-Benzyl-4-piperidyl){6,7-dimethoxy-2-[4-(2-pyridyl)-1-piperazinyl]-4-quinazolinyl}amine [Compound 75] |  |  | 14.2 |  | 5 | 0.354 | 
6 | COc1cc2nc(N3CCCN(C)CC3)nc(OC3CCN(Cc4ccccc4)CC3)c2cc1OC [Compound 65, 4-(1-Benzyl-4-piperidyloxy)-6,7-dimethoxy-2-(4-methyl-1,4-diazepin-1-yl)quinazoline] |  |  | 5.4 |  | 7.9 | 1.46 | 
7 | COc1cc2nc(N3CCCCC3)nc(N(C)C3CCN(Cc4ccccc4)CC3)c2cc1OC [Compound 61, (1-Benzyl-4-piperidyl)-N-methyl(6,7-dimethoxy-2-piperidino-4-quinazolinyl)amine] | 0.495 | 10-20 fold | 16.4 | 8.1 |  |  | 
8 | COc1cc2nc(N3C=CC=CC=C3)nc(N(C)C3CCN(Cc4ccccc4)CC3)c2cc1OC [Compound 62, (1-Benzyl-4-piperidyl)-N-methyl[2-(1-azepinyl)-6,7-dimethoxy-4-quinazolinyl]amine] | 0.4 | 10-20 fold | 13.6 | 5.4 |  |  | 
9 | COc1cc2nc(N3CCCN(C)CC3)nc(N(C)C3CCN(Cc4ccccc4)CC3)c2cc1OC [Compound 60, (1-Benzyl-4-piperidyl)-N-methyl[6,7-dimethoxy-2-(4-methyl-1,4-diazepin-1-yl)-4-quinazolinyl]amine] |  | 10-20 fold | 37.9 |  | 6 | 0.159 | 
10 | CN1CCCN(c2nc(NC3CCN(Cc4ccccc4)CC3)c3ccccc3n2)CC1 [Compound 73, (1-Benzyl-4-piperidyl)[2-(4-methyl-1,4-diazepin-1-yl)-4-quinazolinyl]amine] |  |  | 69.6 |  | 7 | 0.101 | 
11 | COc1cc2nc(N3C=CC=CC=C3)nc(NC3CCN(Cc4ccccc4)CC3)c2cc1OC [Compound 4, (1-Benzyl-4-piperidyl)[2-(1-azepinyl)-6,7-dimethoxy-4-quinazolinyl]amine] | 0.0291 |  |  |  |  |  | Pf3D7 activity (in words) ([1]; P. falciparum 3D7 strain): comparable to 1
12 | COc1cc2nc(N3CCN(c4ccccn4)CC3)nc(OC3CCN(Cc4ccccc4)CC3)c2cc1OC [Compound 66, 4-(1-Benzyl-4-piperidyloxy)-6,7-dimethoxy-2-[4-(2-pyridyl)-1-piperazinyl]quinazoline] | 2.06 |  | 7.7 | 15.7 |  |  | 
13 | c1ccc(CN2CCC(Nc3nc(N4CCCCC4)nc4ccccc34)CC2)cc1 [Compound 74, (1-Benzyl-4-piperidyl)(2-piperidino-4-quinazolinyl)amine] | 0.385 |  |  |  |  |  | 
